Results published in ChEMBL document CHEMBL4393681, “The identification of naturally occurring labdane diterpenoid calcaratarin D as a potential anti-inflammatory agent” (Eur J Med Chem, 2019).
Activity calls are given as the source filed them. The calls are words filed in the database; no cut-off is given here.

Assays:
[1] = Cytotoxicity against mouse RAW264.7 cells assessed as cell viability at 20 uM incubated for 18 hrs by celltiter-glo luminescent assay relative to control; format: cell-based; conditions: read-out: Activity
Summary of the method: (§1)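 Non-stimulated RAW264.7 cells were exposed to 0.1, 1, 5 and 20 µM compound from 100 mM DMSO stocks. Percent viability is the mean of three separate experiments with triplicate samples.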

RAW264.7 [2] = experiment: Anti-inflammatory activity in mouse RAW264.7 cells assessed as inhibition of LPS-induced IL-6 production at 20 uM pretreated for 1 hr followed by LPS stimulation and measured after 18 hrs by ELISA relative to control; format: functional; design: scale not given: the % may be the effect or the level left
Summary of the method: (§2)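 DMSO stocks (100 mM) were tested at 0.1, 1, 5 and 20 µM on LPS-stimulated RAW264.7 cells, with dexamethasone 1 µM as positive control. Secreted TNF-α or IL-6 was normalized to the percentage of viable LPS-stimulated cells at each concentration. Mean of three separate experiments, each in triplicate.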

[3] = target: RAC-alpha serine/threonine-protein kinase (Mus musculus) (UniProt P31750); experiment: Inhibition of LPS-stimulated AKT phosphorylation in mouse RAW264.7 cells pretreated for 1 hr followed by LPS stimulation and measured after 4 hrs by Western blot analysis; format: cell-based
Chain of RAC-alpha serine/threonine-protein kinase (Mus musculus) (P31750 whole entry): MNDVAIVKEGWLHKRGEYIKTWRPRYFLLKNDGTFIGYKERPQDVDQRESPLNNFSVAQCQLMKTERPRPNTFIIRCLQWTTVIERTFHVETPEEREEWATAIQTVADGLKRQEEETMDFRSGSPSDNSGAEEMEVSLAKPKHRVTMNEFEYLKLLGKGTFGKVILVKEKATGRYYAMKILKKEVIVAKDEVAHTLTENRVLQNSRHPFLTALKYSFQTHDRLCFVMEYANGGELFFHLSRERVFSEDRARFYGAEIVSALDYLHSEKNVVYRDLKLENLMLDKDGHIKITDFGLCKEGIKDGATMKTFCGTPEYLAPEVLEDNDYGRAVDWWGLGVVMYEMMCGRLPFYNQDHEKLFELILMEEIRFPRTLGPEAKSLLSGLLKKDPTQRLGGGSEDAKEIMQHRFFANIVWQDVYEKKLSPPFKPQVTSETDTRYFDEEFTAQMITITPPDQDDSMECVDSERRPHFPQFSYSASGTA
Summary of the method: (§3)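 RAW264.7 cells received compound (5–20 µM) or vehicle with LPS 25 ng/mL for 4 h. Phospho-ERK1/2, SAPK/JNK, p38 and Akt were immunoblotted against a GAPDH loading control. Akt phosphorylation was quantified by band intensity, mean ± SEM, n = 4, versus 0.02% DMSO cells.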

[4] = target: MAP kinase p38 (Mus musculus) (UniProt P47811+O08911+Q9WUI1+Q9Z1B7); experiment: Inhibition of LPS-stimulated p38 MAPK phosphorylation in mouse RAW264.7 cells at 5 to 20 uM pretreated for 1 hr followed by LPS stimulation and measured after 4 hrs by Western blot analysis; format: cell-based; summary of the method: as §3
RAW264.7 [5] = experiment: Anti-inflammatory activity in mouse RAW264.7 cells assessed as inhibition of LPS-induced IL-6 production at 0.1 uM pretreated for 1 hr followed by LPS stimulation and measured after 18 hrs by ELISA relative to control; format: functional; design: scale not given: the % may be the effect or the level left; summary of the method: as §2
RAW264.7 [6] = experiment: Anti-inflammatory activity in mouse RAW264.7 cells assessed as inhibition of LPS-induced TNFalpha production at 1 uM pretreated for 1 hr followed by LPS stimulation and measured after 18 hrs by ELISA relative to control; format: functional; design: scale not given: the % may be the effect or the level left; summary of the method: as §2
RAW264.7 [7] = experiment: Anti-inflammatory activity in mouse RAW264.7 cells assessed as inhibition of LPS-induced IL-6 production at 5 uM pretreated for 1 hr followed by LPS stimulation and measured after 18 hrs by ELISA relative to control; format: functional; design: scale not given: the % may be the effect or the level left; summary of the method: as §2
RAW264.7 [8] = experiment: Anti-inflammatory activity against mouse RAW264.7 cells assessed as inhibition of LPS-stimulated NO production pretreated for 1 hr followed by LPS stimulation and measured after 24 hrs by Griess reagent based assay; format: functional, cell-based
[9] = Cytotoxicity against mouse RAW264.7 cells assessed as cell viability at 0.1 uM incubated for 18 hrs by celltiter-glo luminescent assay relative to control; format: cell-based; conditions: read-out: Activity; summary of the method: as §1
Mus musculus [10] = species on record: Mus musculus; experiment: Inhibition of LPS-stimulated NFkappaB activation in mouse RAW blue cells assessed as reduction in SEAP protein expression pretreated for 1 hr followed by LPS stimulation and measured after 24 hrs by reporter gene assay; format: cell-based
Summary of the method: (§4)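 RAW-Blue NF-κB–SEAP reporter cells were pretreated for 1 h with compound (0.1–20 µM), dexamethasone 1 µM or DMSO vehicle, then given LPS 25 ng/mL for 24 h. SEAP activity in the supernatant was read with LPS-treated 0.02% DMSO cells set as 100%. Mean ± SEM, n = 4.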

[11] = target: Mitogen-activated protein kinase 1 and 3 (ERK2 and ERK1) (Mus musculus) (UniProt P63085+Q63844); experiment: Inhibition of LPS-stimulated ERK1/2 phosphorylation in mouse RAW264.7 cells at 5 to 20 uM pretreated for 1 hr followed by LPS stimulation and measured after 4 hrs by Western blot analysis; format: cell-based; summary of the method: as §3
Chain of Mitogen-activated protein kinase 1 and 3 (ERK2 and ERK1) (Mus musculus) (P63085 whole entry, looked up): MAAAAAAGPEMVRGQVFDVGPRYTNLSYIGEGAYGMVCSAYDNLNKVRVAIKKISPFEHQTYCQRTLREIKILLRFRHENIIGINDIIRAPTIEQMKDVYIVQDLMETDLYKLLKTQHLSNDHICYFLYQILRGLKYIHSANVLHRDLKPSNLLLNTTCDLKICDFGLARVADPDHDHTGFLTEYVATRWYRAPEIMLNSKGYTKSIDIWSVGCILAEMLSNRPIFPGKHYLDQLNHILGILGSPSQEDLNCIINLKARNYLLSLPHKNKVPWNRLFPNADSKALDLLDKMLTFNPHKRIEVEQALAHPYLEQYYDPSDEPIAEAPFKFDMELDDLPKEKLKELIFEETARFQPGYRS
Chain of Mitogen-activated protein kinase 1 and 3 (ERK2 and ERK1) (Mus musculus) (Q63844 whole entry, looked up): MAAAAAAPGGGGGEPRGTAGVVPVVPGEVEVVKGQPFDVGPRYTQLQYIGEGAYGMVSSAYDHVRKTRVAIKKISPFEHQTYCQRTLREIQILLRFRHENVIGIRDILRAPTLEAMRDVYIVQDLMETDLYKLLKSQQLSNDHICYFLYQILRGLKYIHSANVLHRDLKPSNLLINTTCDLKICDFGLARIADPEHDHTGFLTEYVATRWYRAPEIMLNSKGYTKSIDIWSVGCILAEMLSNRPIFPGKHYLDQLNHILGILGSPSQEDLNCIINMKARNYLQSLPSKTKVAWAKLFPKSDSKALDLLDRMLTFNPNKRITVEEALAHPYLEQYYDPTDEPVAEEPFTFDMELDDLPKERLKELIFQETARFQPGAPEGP

[12] = target: Transcription factor p65 (Mus musculus) (UniProt Q04207); experiment: Effect on total p65 NFkappaB subunit protein level in mouse RAW264.7 cells at 5 to 20 uM pretreated for 1 hr followed by LPS stimulation and measured after 4 hrs by Western blot analysis; format: cell-based
Chain of Transcription factor p65 (Mus musculus) (Q04207 whole entry): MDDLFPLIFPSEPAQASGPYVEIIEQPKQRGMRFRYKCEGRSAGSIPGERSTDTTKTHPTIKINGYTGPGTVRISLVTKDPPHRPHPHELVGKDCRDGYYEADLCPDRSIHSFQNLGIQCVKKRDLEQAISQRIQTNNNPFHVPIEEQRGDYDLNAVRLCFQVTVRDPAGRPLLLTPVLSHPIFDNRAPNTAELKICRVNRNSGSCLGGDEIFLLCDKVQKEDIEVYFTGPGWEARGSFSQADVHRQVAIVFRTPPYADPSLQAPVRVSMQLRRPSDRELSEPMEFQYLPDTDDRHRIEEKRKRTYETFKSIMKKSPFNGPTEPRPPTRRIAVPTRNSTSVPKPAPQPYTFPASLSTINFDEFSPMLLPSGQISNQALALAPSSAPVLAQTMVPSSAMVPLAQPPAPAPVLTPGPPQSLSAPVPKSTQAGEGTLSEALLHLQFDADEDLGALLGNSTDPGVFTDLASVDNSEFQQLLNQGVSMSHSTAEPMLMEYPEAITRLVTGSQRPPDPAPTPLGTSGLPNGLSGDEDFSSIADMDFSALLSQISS
Summary of the method: (§5)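 Whole-cell lysates from RAW264.7 cells given compound (5–20 µM) or vehicle and LPS 25 ng/mL for 4 h. Phosphorylated and total p65 were immunoblotted and bands quantified densitometrically. Mean ± SEM, n = 4, compared with 0.02% DMSO cells.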

RAW264.7 [13] = experiment: Anti-inflammatory activity in mouse RAW264.7 cells assessed as inhibition of LPS-induced IL-6 mRNA expression pretreated for 1 hr followed by LPS stimulation and measured after 4 hrs by RT-PCR analysis; format: functional, cell-based
Summary of the method: (§6)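 RAW264.7 cells were exposed to compound (1, 5, 20 µM), dexamethasone 1 µM or 0.02% DMSO vehicle, then stimulated with LPS 25 ng/mL for 4 h. Total RNA was isolated and analysed by real-time PCR. mRNA was normalized to β-actin and expressed relative to unstimulated control cells. Mean ± SEM, n = 4.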

[14] = target: Transcription factor p65 (Mus musculus) (UniProt Q04207); experiment: Inhibition of LPS-stimulated NFkappaB activation in mouse RAW264.7 cells assessed as blockade of p65 NFkappaB nuclear translocation at 20 uM pretreated for 1 hr followed by LPS stimulation and measured after 4 hrs by Western blot analysis; format: cell-based
Summary of the method: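 After compound at 20 µM or vehicle with LPS 25 ng/mL for 4 h, cytoplasmic and nuclear fractions were blotted for p65. TBP (nuclear) and GAPDH (cytoplasmic) served as loading controls. Nuclear p65 was quantified by band intensity, mean ± SEM, n = 4.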

RAW264.7 [15] = experiment: Anti-inflammatory activity in mouse RAW264.7 cells assessed as inhibition of LPS-induced iNOS mRNA expression pretreated for 1 hr followed by LPS stimulation and measured after 4 hrs by RT-PCR analysis; format: functional, cell-based; summary of the method: as §6
RAW264.7 [16] = experiment: Anti-inflammatory activity in mouse RAW264.7 cells assessed as inhibition of LPS-induced TNFalpha production at 20 uM pretreated for 1 hr followed by LPS stimulation and measured after 18 hrs by ELISA relative to control; format: functional; design: scale not given: the % may be the effect or the level left; summary of the method: as §2
RAW264.7 [17] = experiment: Inhibition of LPS-stimulated SAPK/JNK phosphorylation in mouse RAW264.7 cells at 5 to 20 uM pretreated for 1 hr followed by LPS stimulation and measured after 4 hrs by Western blot analysis; format: cell-based; summary of the method: as §3
RAW264.7 [18] = experiment: Anti-inflammatory activity in mouse RAW264.7 cells assessed as inhibition of LPS-induced TNFalpha production at 0.1 uM pretreated for 1 hr followed by LPS stimulation and measured after 18 hrs by ELISA relative to control; format: functional; design: scale not given: the % may be the effect or the level left; summary of the method: as §2
RAW264.7 [19] = experiment: Anti-inflammatory activity in mouse RAW264.7 cells assessed as inhibition of LPS-induced TNF-alpha mRNA expression pretreated for 1 hr followed by LPS stimulation and measured after 4 hrs by RT-PCR analysis; format: functional, cell-based; summary of the method: as §6
RAW264.7 [20] = experiment: Anti-inflammatory activity in mouse RAW264.7 cells assessed as inhibition of LPS-induced IL-1beta mRNA expression pretreated for 1 hr followed by LPS stimulation and measured after 4 hrs by RT-PCR analysis; format: functional, cell-based; summary of the method: as §6
[21] = target: Transcription factor p65 (Mus musculus) (UniProt Q04207); experiment: Effect on p65 subunit NFkappaB phosphorylation in mouse RAW264.7 cells at 5 to 20 uM pretreated for 1 hr followed by LPS stimulation and measured after 4 hrs by Western blot analysis; format: cell-based; summary of the method: as §5
RAW264.7 [22] = experiment: Anti-inflammatory activity in mouse RAW264.7 cells assessed as inhibition of LPS-induced TNFalpha production at 5 uM pretreated for 1 hr followed by LPS stimulation and measured after 18 hrs by ELISA relative to control; format: functional; design: scale not given: the % may be the effect or the level left; summary of the method: as §2
RAW264.7 [23] = experiment: Anti-inflammatory activity in mouse RAW264.7 cells assessed as inhibition of LPS-induced IL-6 production at 1 uM pretreated for 1 hr followed by LPS stimulation and measured after 18 hrs by ELISA relative to control; format: functional; design: scale not given: the % may be the effect or the level left; summary of the method: as §2
[24] = Cytotoxicity against mouse RAW264.7 cells assessed as cell viability at 5 uM incubated for 18 hrs by celltiter-glo luminescent assay relative to control; format: cell-based; conditions: read-out: Activity; summary of the method: as §1
RAW264.7 [25] = experiment: Anti-inflammatory activity in mouse RAW264.7 cells assessed as inhibition of LPS-induced MCP-1 mRNA expression pretreated for 1 hr followed by LPS stimulation and measured after 4 hrs by RT-PCR analysis; format: functional, cell-based; summary of the method: as §6
[26] = Cytotoxicity against mouse RAW264.7 cells assessed as cell viability at 1 uM incubated for 18 hrs by celltiter-glo luminescent assay relative to control; format: cell-based; conditions: read-out: Activity; summary of the method: as §1
[27] = target: RAC-alpha serine/threonine-protein kinase (Mus musculus) (UniProt P31750); experiment: Inhibition of LPS-stimulated AKT phosphorylation in mouse RAW264.7 cells at 5 to 20 uM pretreated for 1 hr followed by LPS stimulation and measured after 4 hrs by Western blot analysis; format: cell-based; summary of the method: as §3
Mus musculus [28] = species on record: Mus musculus; experiment: Inhibition of LPS-stimulated NFkappaB activation in mouse RAW blue cells assessed as reduction in SEAP protein expression at 0.1 to 20 uM pretreated for 1 hr followed by LPS stimulation and measured after 24 hrs by reporter gene assay; format: cell-based; summary of the method: as §4

**Q.** Which results are given for `C=C1CC[C@H]2C(C)(C)CCC[C@]2(C)[C@H]1C/C=C1/C(=O)OC[C@H]1O`?
**A.** viability at 18 h, 20 µM [1]: 53.7%; Activity (RAW264.7 [2]): 10.8%; inhibition [3]: Dose-dependent effect; inhibition [4]: inactive; Activity (RAW264.7 [5]): 99.2%; Activity (RAW264.7 [6]): 63.4%; Activity (RAW264.7 [7]): 40%; IC50 (RAW264.7 [8]): 3.91 µM; inhibition (RAW264.7 [8]): Dose-dependent effect; viability at 18 h, 0.1 µM [9]: 103%; inhibition (Mus musculus [10]): Dose-dependent effect; inhibition [11]: inactive; Activity [12]: inactive; inhibition (RAW264.7 [13]): Dose-dependent effect; inhibition [14]: Active; inhibition (RAW264.7 [15]): Dose-dependent effect; Activity (RAW264.7 [16]): 1.7%; inhibition (RAW264.7 [17]): inactive; Activity (RAW264.7 [18]): 99.3%; inhibition (RAW264.7 [19]): Dose-dependent effect; inhibition (RAW264.7 [20]): Dose-dependent effect; Activity [21]: inactive; Activity (RAW264.7 [22]): 19.2%; Activity (RAW264.7 [23]): 68.1%; viability at 18 h, 5 µM [24]: 82.7%; inhibition (RAW264.7 [25]): Dose-dependent effect; viability at 18 h, 1 µM [26]: 95.6%

**Q.** Which inhibition [4] does the source give for `C=C1CC[C@@H]2[C@](C)(CO)[C@H](O)CC[C@@]2(C)[C@@H]1C/C=C1/C(=O)OC[C@H]1O` here?
**A.** Its inhibition is “Active”.

**Q.** What about the inhibition [27] of the same compound?
**A.** Its inhibition is “Active”.

**Q.** And the inhibition [11]?
**A.** Its inhibition is “Active”.

**Q.** And the inhibition (RAW264.7 [17])?
**A.** Its inhibition is “Active”.

**Q.** What about the inhibition (Mus musculus [28]) of the same compound?
**A.** The inhibition was “inactive”.
